Experimental data gathered from unrelated publications.
Protocols differ between the studies behind these lines.
Dipeptidyl peptidase 2: Dipeptidyl peptidase 2 (Homo sapiens, UniProt Q9UHL4)
PTGS2: Prostaglandin G/H synthase 2 (PTGS2, Homo sapiens, UniProt P35354)
ADRA1D: Alpha-1D adrenergic receptor (ADRA1D, Homo sapiens, UniProt P25100)
CASP7: Caspase-7 (CASP7, Homo sapiens, UniProt P55210)

| SMILES | target | observed | action | technique | concentration | inhibition [%] |
| --- | --- | --- | --- | --- | --- | --- |
| C#Cc1n[nH]c2c(-c3cn(C(C)c4ccccn4)c(=O)[nH]c3=O)cc(F)cc12 (stereo not drawn) | Platelet-derived growth factor receptor beta (PDGFRB, Homo sapiens, UniProt P09619) | enzyme activity | inhibitor | – | 1 µM | 6.6 |
| N#Cc1ccc(NCCNCC(=O)N2N=CCC2C#N)nc1 (stereo not drawn) | Dipeptidyl peptidase 2 | enzyme activity | inhibitor | – | 1 µM | 8 |
| Cn1cc(-c2cc(F)cc(N3CCn4c(cc5c4CCCC5)C3=O)c2CO)cc(Nc2ccc(N3CCN(C4COC4)CC3)cn2)c1=O | Protein kinase C zeta type (PRKCZ, Homo sapiens, UniProt Q05513) | enzyme activity | inhibitor | – | 0.1 µM | -2 |
| Nc1ccc(-c2nc3ccccc3s2)c(-c2ccc(O)cc2)c1 | PTGS2 | enzyme activity | inhibitor | absorbance | 10 µM | 15.3 |
| CC(C)N1CCC[C@H]1CNC(=O)c1cn(C2CCCC2)c(=O)c2c1c1ccccc1n2C | ADRA1D | ligand displacement | – | radioligand | 10 µM | 9 |
| Cc1ccc(-c2nc3ccccc3s2)c(-c2ccc(S(N)(=O)=O)cc2)c1 | PTGS2 | enzyme activity | inhibitor | absorbance | 10 µM | 87.3 |
| COCc1c(-c2cc3cc(C)cc(OC)c3s2)c2c(N)ncnn2c1CN1CCNC(=O)C1 | Alpha-2B adrenergic receptor (ADRA2B, Homo sapiens, UniProt P18089) | ligand displacement | – | radioligand | 10 µM | 34 |
| CN(C)Cc1ccc(-c2nc3ccccc3s2)c(-c2ccc(O)cc2)c1 | PTGS2 | enzyme activity | inhibitor | absorbance | 10 µM | 0 |
| OC(c1ccc(F)cc1)C(F)(F)CCN1CCC(O)(c2ccc(Cl)cc2)CC1 (racemic) | Sigma non-opioid intracellular receptor 1 (SIGMAR1, Cavia porcellus, UniProt Q60492) | ligand displacement | – | radioligand | 10 µM | > 50 |
| NS(=O)(=O)c1ccc(-c2ncc(Cl)cc2-c2nc3ccccc3s2)cc1 | PTGS2 | enzyme activity | inhibitor | absorbance | 10 µM | 100 |
| CN(C)C(=O)COC(=O)Cc1ccc(OC(=O)c2ccc(NC(=N)N)cc2)cc1 | Dipeptidyl peptidase 2 | enzyme activity | inhibitor | – | 10 µM | 20 |
| Cn1cc(-c2cccc(N3CCc4c(sc5c4CC(C)(C)C5)C3=O)c2CO)cc(Nc2ccncn2)c1=O | Dual specificity tyrosine-phosphorylation-regulated kinase 3 (DYRK3, Homo sapiens, UniProt O43781) | enzyme activity | inhibitor | – | 1 µM | 6 |
| CCN(CC)CCCC[C@H](NC(=O)[C@H](CC(C)C)NC(=O)[C@H](C)NC(=O)[C@H](Cc1ccccc1)NC(=O)c1ccc(C(C)(C)C)cc1)C(=O)N[C@@H](CO)C(=O)OC | Neuropeptide Y receptor type 2 (NPY2R, Homo sapiens, UniProt P49146) | ligand displacement | – | radioligand | 10 µM | 10 |
| CC(=O)N[C@@H](CC(=O)O)C(=O)N[C@@H](CC(N)=O)C(=O)N[C@@H](CC(C)C)C(=O)N[C@H](C=O)CC(=O)O | CASP7 | enzyme activity | inhibitor | – | 0.5 µM | 89 |
| CC(C)C[C@H](NC(=O)[C@H](Cc1ccccc1)NC(=O)c1cnccn1)B(O)O | Dipeptidyl peptidase 2 | enzyme activity | inhibitor | – | 33 µM | 78.7 |
| Nc1ccc(-c2nc3ccccc3s2)c(-c2cccc(O)c2)c1 | PTGS2 | enzyme activity | inhibitor | absorbance | 10 µM | 33.3 |
| O=C(Nc1cccnn1)N1CCN([C@@H]2CCOc3cc(C(F)(F)F)ccc32)CC1 | Melanocyte-stimulating hormone receptor (Mc1r, Mus musculus, UniProt Q01727) | cell-free assay | – | – | 20 µM | 0 |
| N=C(N)c1ccc2cc(OC(=O)c3ccc(N=C(N)N)cc3)ccc2c1 | CASP7 | enzyme activity | inhibitor | – | 10 µM | 1 |
| CS(=O)(=O)c1ccc(-c2ncc(Cl)cc2-c2nc3ccccc3s2)cc1 | PTGS2 | enzyme activity | inhibitor | absorbance | 10 µM | 98 |
| CCOC(=O)c1ccc(OC(=O)CCCCCNC(=N)N)cc1 | Dipeptidyl peptidase 2 | enzyme activity | inhibitor | – | 10 µM | 83 |
| CC(C)Cn1cnc2c(N)nc3ccccc3c21 | ADRA1D | ligand displacement | – | radioligand | 10 µM | 76 |
